Experiments:
OVCAR-8 = experiment: Growth inhibition of human OVCAR8 cells after 48 hrs by SRB assay; assay type: functional
SK-BR-3 [1] = experiment: Cell cycle arrest in human SK-BR-3 cells assessed as accumulation at S phase at 0.25 uM after 18 hrs using propidium iodide staining by FACS analysis; assay type: functional
SK-BR-3 [2] = experiment: Cell cycle arrest in human SK-BR-3 cells assessed as accumulation at G1 phase at 5 uM after 6 hrs using propidium iodide staining by FACS analysis; assay type: functional
In short: (§1)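 SKBR-3 cells in RPMI1640 with 10% heat-inactivated FBS at 37 °C and 5% CO₂ were treated for the stated times. Cells were fixed overnight in 70% EtOH at −20 °C, then stained with propidium iodide buffer (38 mM sodium citrate pH 7.5, 69 µM PI, 120 µg/mL RNase A) for 15 min at room temperature in the dark. Up to 1×10⁴ gated cells were analyzed by flow cytometry, giving percent distribution per phase.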

CAKI-1 = experiment: Growth inhibition of human Caki1 cells after 48 hrs by SRB assay; assay type: functional
MDA-MB-468 = experiment: Growth inhibition of human MDA-MB-468 cells after 48 hrs by SRB assay; assay type: functional
U-251 = experiment: Growth inhibition of human U251 cells after 48 hrs by SRB assay; assay type: functional
SK-BR-3 [3] = experiment: Cell cycle arrest in human SK-BR-3 cells assessed as accumulation at G1 phase at 0.50 uM after 24 hrs using propidium iodide staining by FACS analysis; assay type: functional; in short: as §1
SK-BR-3 [4] = experiment: Cell cycle arrest in human SK-BR-3 cells assessed as accumulation at Sub-G1 phase at 0.25 uM after 18 hrs using propidium iodide staining by FACS analysis; assay type: functional
SK-BR-3 [5] = experiment: Cell cycle arrest in human SK-BR-3 cells assessed as accumulation at G2/M phase at 0.50 uM after 6 hrs using propidium iodide staining by FACS analysis; assay type: functional; in short: as §1
IGROV-1 = experiment: Growth inhibition of human IGROV1 cells after 48 hrs by SRB assay; assay type: functional
M14 = experiment: Growth inhibition of human M14 cells after 48 hrs by SRB assay; assay type: functional
HCT-116 = experiment: Growth inhibition of human HCT116 cells after 48 hrs by SRB assay; assay type: functional
SW-620 = experiment: Growth inhibition of human SW620 cells after 48 hrs by SRB assay; assay type: functional
NCI-H23 = experiment: Growth inhibition of human NCI-H23 cells after 48 hrs by SRB assay; assay type: functional
SK-BR-3 [6] = experiment: Cell cycle arrest in human SK-BR-3 cells assessed as accumulation at G1 phase at 0.25 uM after 6 hrs using propidium iodide staining by FACS analysis; assay type: functional; in short: as §1
HL-60(TB) = experiment: Growth inhibition of human HL-60(TB) cells after 48 hrs by SRB assay; assay type: functional
In short: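 Tested in the 60-cell-line panel of the NCI Developmental Therapeutics Program with 48 h drug exposure. The read-out is cellular protein.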

SK-BR-3 [7] = experiment: Cell cycle arrest in human SK-BR-3 cells assessed as accumulation at S phase at 5 uM after 3 hrs using propidium iodide staining by FACS analysis; assay type: functional
786-0 = experiment: Growth inhibition of human 786-0 cells after 48 hrs by SRB assay; assay type: functional
RPMI-8226 = experiment: Growth inhibition of human RPMI8226 cells after 48 hrs by SRB assay; assay type: functional
SK-BR-3 [8] = experiment: Cell cycle arrest in human SK-BR-3 cells assessed as accumulation at S phase at 0.25 uM after 12 hrs using propidium iodide staining by FACS analysis; assay type: functional
SK-BR-3 [9] = experiment: Cell cycle arrest in human SK-BR-3 cells assessed as accumulation at Sub-G1 phase at 0.50 uM after 12 hrs using propidium iodide staining by FACS analysis; assay type: functional
MOLT-4 = experiment: Growth inhibition of human MOLT4 cells after 48 hrs by SRB assay; assay type: functional
SK-BR-3 [10] = experiment: Cell cycle arrest in human SK-BR-3 cells assessed as accumulation at G2/M phase at 0.50 uM after 24 hrs using propidium iodide staining by FACS analysis; assay type: functional; in short: as §1
K562 = experiment: Growth inhibition of human K562 cells after 48 hrs by SRB assay; assay type: functional
SK-BR-3 [11] = experiment: Cell cycle arrest in human SK-BR-3 cells assessed as accumulation at Sub-G1 phase at 0.50 uM after 6 hrs using propidium iodide staining by FACS analysis; assay type: functional
SK-BR-3 [12] = experiment: Cell cycle arrest in human SK-BR-3 cells assessed as accumulation at G2/M phase at 5 uM after 6 hrs using propidium iodide staining by FACS analysis; assay type: functional; in short: as §1
[13] = Apparent oral clearance in Sprague-Dawley rat at 20 mg/kg, ip; assay type: ADME, organism-based; design: dose 20 mg/kg; conditions: in vivo
In short: (§2)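 Male Sprague–Dawley rats (300–350 g), n=3, fasted overnight with water available, given a single 20 mg/kg i.p. dose in PBS with 0.1% Tween80 and 20% DMSO. Blood drawn into heparinized tubes at 0, 0.25, 0.5, 1, 2, 4, 8 and 24 h. Plasma measured by LC-MS/MS against an internal standard. Parameters from non-compartmental analysis.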

[14] = Apparent volume of distribution during terminal phase in Sprague-Dawley rat at 20 mg/kg, ip; assay type: ADME, organism-based; design: dose 20 mg/kg, route intraperitoneal; conditions: in vivo, read-out: Vz/F; in short: as §2
SK-BR-3 [15] = experiment: Cell cycle arrest in human SK-BR-3 cells assessed as accumulation at G1 phase at 0.25 uM after 18 hrs using propidium iodide staining by FACS analysis; assay type: functional; in short: as §1
PC-3 = experiment: Growth inhibition of human PC3 cells after 48 hrs by SRB assay; assay type: functional
UO-31 = experiment: Growth inhibition of human UO31 cells after 48 hrs by SRB assay; assay type: functional
SK-BR-3 [16] = experiment: Cell cycle arrest in human SK-BR-3 cells assessed as accumulation at Sub-G1 phase at 5 uM after 3 hrs using propidium iodide staining by FACS analysis; assay type: functional

Cc1ccc(C)c(COc2cc(NC(=O)c3ccc4c(c3)OCO4)ccc2N(C)S(C)(=O)=O)c1
growth inhibition (GI) (OVCAR-8): Dose-dependent effect
GI50 (OVCAR-8; OVCAR-8, 48 h): 265 nM
TGI (OVCAR-8; OVCAR-8, 48 h): > 100000 nM
CC50 (OVCAR-8; OVCAR-8, 48 h, read-out: LC50 (the source's name)): > 100000 nM
Activity (SK-BR-3 [1]): 6.81%
Activity (SK-BR-3 [2]): 64.76%
growth inhibition (GI) (CAKI-1): Dose-dependent effect
TGI (CAKI-1; CAKI-1, 48 h): > 100000 nM
CC50 (CAKI-1; CAKI-1, 48 h, read-out: LC50 (the source's name)): > 100000 nM
growth inhibition (GI) (MDA-MB-468): Dose-dependent effect
GI50 (MDA-MB-468; MDA-MB-468, 48 h): 155 nM
TGI (MDA-MB-468; MDA-MB-468, 48 h): 401 nM
growth inhibition (GI) (U-251): Dose-dependent effect
GI50 (U-251; U-251, 48 h): 266 nM
TGI (U-251; U-251, 48 h): 21900 nM
CC50 (U-251; U-251, 48 h, read-out: LC50 (the source's name)): > 100000 nM
Activity (SK-BR-3 [3]): 31.77%
Activity (SK-BR-3 [4]): 8.89%
Activity (SK-BR-3 [5]): 13.9%
growth inhibition (GI) (IGROV-1): Dose-dependent effect
GI50 (IGROV-1; IGROV-1, 48 h): 237 nM
TGI (IGROV-1; IGROV-1, 48 h): > 100000 nM
CC50 (IGROV-1; IGROV-1, 48 h, read-out: LC50 (the source's name)): > 100000 nM
growth inhibition (GI) (M14): Dose-dependent effect
GI50 (M14; M14, 48 h): 75.7 nM
TGI (M14; M14, 48 h): 669 nM
CC50 (M14; M14, 48 h, read-out: LC50 (the source's name)): > 100000 nM
growth inhibition (GI) (HCT-116): Dose-dependent effect
TGI (HCT-116; HCT-116, 48 h): 1020 nM
CC50 (HCT-116; HCT-116, 48 h, read-out: LC50 (the source's name)): > 100000 nM
growth inhibition (GI) (SW-620): Dose-dependent effect
GI50 (SW-620; SW-620, 48 h): 112 nM
TGI (SW-620; SW-620, 48 h): > 100000 nM
CC50 (SW-620; SW-620, 48 h, read-out: LC50 (the source's name)): > 100000 nM
growth inhibition (GI) (NCI-H23): Dose-dependent effect
GI50 (NCI-H23; NCI-H23, 48 h): 162 nM
TGI (NCI-H23; NCI-H23, 48 h): > 100000 nM
CC50 (NCI-H23; NCI-H23, 48 h, read-out: LC50 (the source's name)): > 100000 nM
Activity (SK-BR-3 [6]): 72.21%
growth inhibition (GI) (HL-60(TB)): Dose-dependent effect
GI50 (HL-60(TB); HL-60, 48 h): 26.9 nM
TGI (HL-60(TB); HL-60, 48 h): 96.7 nM
CC50 (HL-60(TB); HL-60, 48 h, read-out: LC50 (the source's name)): > 100000 nM
Activity (SK-BR-3 [7]): 16.49%
growth inhibition (GI) (786-0): Dose-dependent effect
GI50 (786-0; 786-0, 48 h): 191 nM
TGI (786-0; 786-0, 48 h): 1110 nM
CC50 (786-0; 786-0, 48 h, read-out: LC50 (the source's name)): > 100000 nM
growth inhibition (GI) (RPMI-8226): Dose-dependent effect
GI50 (RPMI-8226; RPMI-8226, 48 h): 290 nM
CC50 (RPMI-8226; RPMI-8226, 48 h, read-out: LC50 (the source's name)): > 100000 nM
Activity (SK-BR-3 [8]): 6.14%
Activity (SK-BR-3 [9]): 6.36%
growth inhibition (GI) (MOLT-4): Dose-dependent effect
GI50 (MOLT-4; MOLT-4, 48 h): 163 nM
TGI (MOLT-4; MOLT-4, 48 h): > 100000 nM
CC50 (MOLT-4; MOLT-4, 48 h, read-out: LC50 (the source's name)): > 100000 nM
Activity (SK-BR-3 [10]): 28.14%
growth inhibition (GI) (K562): Dose-dependent effect
GI50 (K562; K562, 48 h): 40.3 nM
TGI (K562; K562, 48 h): > 100000 nM
CC50 (K562; K562, 48 h, read-out: LC50 (the source's name)): > 100000 nM
Activity (SK-BR-3 [11]): 4.03%
Activity (SK-BR-3 [12]): 17.19%
CL/F [13]: 8 mL/min
Vd/F [14]: 2.16 L/kg
Activity (SK-BR-3 [15]): 73.42%
growth inhibition (GI) (PC-3): Dose-dependent effect
GI50 (PC-3; PC-3, 48 h): 67.7 nM
TGI (PC-3; PC-3, 48 h): > 100000 nM
growth inhibition (GI) (UO-31): Dose-dependent effect
GI50 (UO-31; UO-31, 48 h): 395 nM
TGI (UO-31; UO-31, 48 h): > 100000 nM
Activity (SK-BR-3 [16]): 2.81%

From ChEMBL document CHEMBL1932938, “From COX-2 inhibitor nimesulide to potent anti-cancer agent: synthesis, in vitro, in vivo and pharmacokinetic evaluation” (Eur J Med Chem, 2012)
